# Measurements reported in ChEMBL document CHEMBL5034013, “Discovery of VNRX-7145 (VNRX-5236 Etzadroxil): An Orally Bioavailable β-Lactamase Inhibitor for Enterobacterales Expressing Ambler Class A, C, and D Enzymes” (J Med Chem, 2021).
# How the values were obtained:
# Escherichia coli [1] = experiment: Antibacterial activity against Escherichia coli expressing TEM-1/SHV-12 assessed as concentration required to restore ceftibuten activity incubated for 16 to 20 hrs in presence of 1 ug/ml ceftibuten by broth microdilution method; assay type: functional; settings: time 16-20 hrs
# Escherichia coli [2] = experiment: Antibacterial activity against Escherichia coli expressing CTX-M-2 assessed as concentration required to restore ceftibuten activity incubated for 16 to 20 hrs in presence of 1 ug/ml ceftibuten by broth microdilution method; assay type: functional; settings: time 16-20 hrs
# [3] = Inhibition of bacterial beta-lactamase SHV-5 using cefotaxime as substrate preincubated for 15 mins followed by substrate addition and measured after 10 mins by spectrophotometric analysis; parameters: species or system Bacteria
# How it was run: (§1)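 IC50 is the mean of duplicate runs on separate days. A run was repeated automatically if it differed by more than 20% from the previous result.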
# [4] = Inhibition of bacterial beta-lactamase KPC-2 using imipenem as substrate preincubated for 15 mins followed by substrate addition and measured after 10 mins by spectrophotometric analysis; parameters: species or system Bacteria; how it was run: as §1
# [5] = Inhibition of bacterial beta-lactamase AmpC using nitrocefin as substrate preincubated for 15 mins followed by substrate addition and measured after 10 mins by spectrophotometric analysis; parameters: species or system Bacteria; how it was run: as §1
# [6] = Inhibition of bacterial beta-lactamase OXA-48 using nitrocefin as substrate preincubated for 15 mins followed by substrate addition and measured after 10 mins by spectrophotometric analysis; parameters: species or system Bacteria; how it was run: as §1
# Escherichia coli [7] = experiment: Antibacterial activity against Escherichia coli expressing CTX-M-15/TEM-1 assessed as concentration required to restore ceftibuten activity incubated for 16 to 20 hrs in presence of 1 ug/ml ceftibuten by broth microdilution method; assay type: functional; settings: time 16-20 hrs
# Klebsiella pneumoniae [8] = experiment: Antibacterial activity against Klebsiella pneumoniae expressing SHV-12/TEM-1 assessed as concentration required to restore ceftibuten activity incubated for 16 to 20 hrs in presence of 1 ug/ml ceftibuten by broth microdilution method; assay type: functional; settings: time 16-20 hrs
# Escherichia coli [9] = experiment: Antibacterial activity against Escherichia coli 786978 expressing KPC assessed as concentration required to restore ceftibuten activity incubated for 16 to 20 hrs in presence of 1 ug/ml ceftibuten by broth microdilution method; assay type: functional; settings: time 16-20 hrs
# Klebsiella pneumoniae [10] = experiment: Antibacterial activity against Klebsiella pneumoniae 156309 expressing SHV-11/TEM-1/KPC-2 assessed as concentration required to restore ceftibuten activity incubated for 16 to 20 hrs in presence of 1 ug/ml ceftibuten by broth microdilution method; assay type: functional; settings: time 16-20 hrs
# Escherichia coli [11] = experiment: Antibacterial activity against Escherichia coli J53 expressing SHV-5/TEM-1/AmpC assessed as concentration required to restore ceftibuten activity incubated for 16 to 20 hrs in presence of 1 ug/ml ceftibuten by broth microdilution method; assay type: functional; settings: time 16-20 hrs
# Klebsiella pneumoniae [12] = experiment: Antibacterial activity against Klebsiella pneumoniae 196477 expressing AmpC/CMY-2/TEM-1/CTX-M-15 assessed as concentration required to restore ceftibuten activity incubated for 16 to 20 hrs in presence of 1 ug/ml ceftibuten by broth microdilution method; assay type: functional; settings: time 16-20 hrs
# Escherichia coli [13] = experiment: Antibacterial activity against Escherichia coli 664507 expressing OXA-48 assessed as concentration required to restore ceftibuten activity incubated for 16 to 20 hrs in presence of 1 ug/ml ceftibuten by broth microdilution method; assay type: functional; settings: time 16-20 hrs
# How it was run: (§2)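 Tested against a 25-strain challenge panel of clinical E. coli and K. pneumoniae isolates carrying ESBL (n = 5), KPC (n = 11), class C (n = 4) or OXA-48 (n = 5) β-lactamases. Ceftibuten was held at 1 μg/mL while the BLI concentration varied. The read-out was the BLI concentration that rescued ceftibuten activity.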
# Klebsiella pneumoniae [14] = experiment: Antibacterial activity against Klebsiella pneumoniae expressing OXA-48 assessed as concentration required to restore ceftibuten activity incubated for 16 to 20 hrs in presence of 1 ug/ml ceftibuten by broth microdilution method; assay type: functional; settings: time 16-20 hrs
# Klebsiella pneumoniae [15] = experiment: Antibacterial activity against Klebsiella pneumoniae expressing TEM-1/SHV-12 assessed as concentration required to restore ceftibuten activity incubated for 16 to 20 hrs in presence of 1 ug/ml ceftibuten by broth microdilution method; assay type: functional; settings: time 16-20 hrs
# Klebsiella pneumoniae [16] = experiment: Antibacterial activity against Klebsiella pneumoniae expressing SHV-5/KPC-2/TEM-1 assessed as concentration required to restore ceftibuten activity incubated for 16 to 20 hrs in presence of 1 ug/ml ceftibuten by broth microdilution method; assay type: functional; settings: time 16-20 hrs
# Escherichia coli [17] = experiment: Antibacterial activity against Escherichia coli expressing AmpC/SHV-12/CTX-M-15/TEM-1 assessed as concentration required to restore ceftibuten activity incubated for 16 to 20 hrs in presence of 1 ug/ml ceftibuten by broth microdilution method; assay type: functional; settings: time 16-20 hrs
# Klebsiella pneumoniae [18] = experiment: Antibacterial activity against Klebsiella pneumoniae expressing SHV-1/TEM-1/KPC-2 assessed as concentration required to restore ceftibuten activity incubated for 16 to 20 hrs in presence of 1 ug/ml ceftibuten by broth microdilution method; assay type: functional; settings: time 16-20 hrs
# Klebsiella pneumoniae [19] = experiment: Antibacterial activity against Klebsiella pneumoniae expressing SHV-11/TEM-1/KPC-3 assessed as concentration required to restore ceftibuten activity incubated for 16 to 20 hrs in presence of 1 ug/ml ceftibuten by broth microdilution method; assay type: functional; settings: time 16-20 hrs
# Klebsiella pneumoniae [20] = experiment: Antibacterial activity against Klebsiella pneumoniae expressing SHV-12/TEM-1/KPC-2/AmpC assessed as concentration required to restore ceftibuten activity incubated for 16 to 20 hrs in presence of 1 ug/ml ceftibuten by broth microdilution method; assay type: functional; settings: time 16-20 hrs
# Klebsiella pneumoniae [21] = experiment: Antibacterial activity against Klebsiella pneumoniae expressing KPC-3/TEM-1/AmpC assessed as concentration required to restore ceftibuten activity incubated for 16 to 20 hrs in presence of 1 ug/ml ceftibuten by broth microdilution method; assay type: functional; settings: time 16-20 hrs
# Escherichia coli [22] = experiment: Antibacterial activity against Escherichia coli 849121 expressing KPC assessed as concentration required to restore ceftibuten activity incubated for 16 to 20 hrs in presence of 1 ug/ml ceftibuten by broth microdilution method; assay type: functional; settings: time 16-20 hrs
# Klebsiella pneumoniae [23] = experiment: Antibacterial activity against Klebsiella pneumoniae 845661 expressing KPC assessed as concentration required to restore ceftibuten activity incubated for 16 to 20 hrs in presence of 1 ug/ml ceftibuten by broth microdilution method; assay type: functional; settings: time 16-20 hrs
# Klebsiella pneumoniae [24] = experiment: Antibacterial activity against Klebsiella pneumoniae 845670 expressing KPC assessed as concentration required to restore ceftibuten activity incubated for 16 to 20 hrs in presence of 1 ug/ml ceftibuten by broth microdilution method; assay type: functional; settings: time 16-20 hrs
# Escherichia coli [25] = experiment: Antibacterial activity against Escherichia coli SI-P026TC expressing CMY-2/TEM-1 assessed as concentration required to restore ceftibuten activity incubated for 16 to 20 hrs in presence of 1 ug/ml ceftibuten by broth microdilution method; assay type: functional; settings: time 16-20 hrs
# Klebsiella pneumoniae [26] = experiment: Antibacterial activity against Klebsiella pneumonia 217917 expressing CMY-2/TEM-1 assessed as concentration required to restore ceftibuten activity incubated for 16 to 20 hrs in presence of 1 ug/ml ceftibuten by broth microdilution method; assay type: functional; settings: time 16-20 hrs; how it was run: as §2
# Klebsiella pneumoniae [27] = experiment: Antibacterial activity against Klebsiella pneumonia DOV expressing OXA-48 assessed as concentration required to restore ceftibuten activity incubated for 16 to 20 hrs in presence of 1 ug/ml ceftibuten by broth microdilution method; assay type: functional; settings: time 16-20 hrs; how it was run: as §2
# Klebsiella pneumoniae [28] = experiment: Antibacterial activity against Klebsiella pneumonia SI-C05 expressing OXA-48 assessed as concentration required to restore ceftibuten activity incubated for 16 to 20 hrs in presence of 1 ug/ml ceftibuten by broth microdilution method; assay type: functional; settings: time 16-20 hrs; how it was run: as §2
# Escherichia coli [29] = experiment: Antibacterial activity against Escherichia coli 664520 expressing OXA-48 assessed as concentration required to restore ceftibuten activity incubated for 16 to 20 hrs in presence of 1 ug/ml ceftibuten by broth microdilution method; assay type: functional; settings: time 16-20 hrs; how it was run: as §2
# [30] = Oral bioavailability in rat at 10 mg/kg administered as cassette dose measured by UPLC-MS/MS; assay type: ADME, organism-based; settings: in vivo, 10 mg/kg, in the assay text read “measured” for “administered as cassette dose measured”
# How it was run: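 Ester prodrugs are given to rats by oral gavage, some as a cassette with another ester. F is the percent absolute oral bioavailability of the parent, corrected for the MW difference between prodrug and parent.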
# [31] = Oral bioavailability in mouse at 5 mg/kg administered as cassette dose measured by UPLC-MS/MS analysis; assay type: ADME, organism-based; settings: in vivo
# How it was run: (§3)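 Ester prodrugs are dosed orally. F is the percent absolute oral bioavailability of the parent boronate, corrected for the molecular-weight difference between prodrug and parent.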
# [32] = Oral bioavailability in dog at 10 mg/kg administered as cassette dose measured by UPLC-MS/MS analysis; assay type: ADME, organism-based, Canis lupus familiaris; settings: in vivo; how it was run: as §3
# [33] = Oral bioavailability in monkey at 10 mg/kg administered as cassette dose measured by UPLC-MS/MS analysis; assay type: ADME, organism-based, Macaca mulatta; settings: rhesus monkey, in vivo; how it was run: as §3
# Escherichia coli [34] = experiment: In vivo antibacterial activity against Escherichia coli expressing TEM-1/CTX-M-15 infected in C3H/HeJ mouse assessed as log10 reduction in CFU in kidney at 1 to 300 mg/kg, sc administered every 12 hrs for 3 days starting from 4 days post infection and measured at 7 days post infection (reference value: 6.7 log10CFU); assay type: functional; settings: dose 1-300 mg/kg; time 3 day
# Escherichia coli [35] = experiment: In vivo antibacterial activity against Escherichia coli expressing TEM-1/CTX-M-15 infected in C3H/HeJ mouse assessed as log10 reduction in CFU in bladder at 1 to 300 mg/kg, sc administered every 12 hrs for 3 days starting from 4 days post infection and measured at 7 days post infection (reference value: 5.8 log10CFU); assay type: functional; settings: dose 1-300 mg/kg; time 3 day
# Escherichia coli [36] = experiment: In vivo antibacterial activity against Escherichia coli expressing TEM-1/CTX-M-15 infected in C3H/HeJ mouse assessed as log10 reduction in CFU in urine at 1 to 300 mg/kg, sc administered every 12 hrs for 3 days starting from 4 days post infection and measured at 7 days post infection (reference value: 6.7 log10CFU); assay type: functional; settings: dose 1-300 mg/kg; time 3 day
structure (smiles),measurement,setting,value
CC(=O)CCC(=O)N[C@H]1Cc2cccc(C(=O)O)c2OB1O,Activity,Escherichia coli [1],0.016 µg/mL
same,Activity,Escherichia coli [2],<=0.002 ug ml-1
same,IC50,[3],25 nM
same,IC50,[4],116 nM
same,IC50,[5],8 nM
same,IC50,[6],1450 nM
same,Activity,Escherichia coli [7],0.12 µg/mL
same,Activity,Klebsiella pneumoniae [8],0.06 µg/mL
same,Activity,Escherichia coli [9],1 µg/mL
same,Activity,Klebsiella pneumoniae [10],2 µg/mL
same,Activity,Escherichia coli [11],0.03 µg/mL
same,Activity,Klebsiella pneumoniae [12],0.06 µg/mL
same,Activity,Escherichia coli [13],0.06 µg/mL
same,Activity,Klebsiella pneumoniae [14],4 µg/mL
same,Activity,Klebsiella pneumoniae [15],0.016 µg/mL
same,Activity,Klebsiella pneumoniae [16],<=0.002 ug ml-1
same,Activity,Escherichia coli [17],0.016 µg/mL
same,Activity,Klebsiella pneumoniae [18],4 µg/mL
same,Activity,Klebsiella pneumoniae [19],0.25 µg/mL
same,Activity,Klebsiella pneumoniae [20],0.5 µg/mL
same,Activity,Klebsiella pneumoniae [21],0.5 µg/mL
same,Activity,Escherichia coli [22],<=0.002 ug ml-1
same,Activity,Klebsiella pneumoniae [23],4 µg/mL
same,Activity,Klebsiella pneumoniae [24],<=0.002 ug ml-1
same,Activity,Escherichia coli [25],0.5 µg/mL
same,Activity,Klebsiella pneumoniae [26],0.12 µg/mL
same,Activity,Klebsiella pneumoniae [27],0.06 µg/mL
same,Activity,Klebsiella pneumoniae [28],0.06 µg/mL
same,Activity,Escherichia coli [29],4 µg/mL
CCC(=O)N[C@H]1Cc2cccc(C(=O)OCOC(=O)C(C)(C)C)c2OB1O,bioavailability,[30],99%
same,bioavailability,[31],42%
same,bioavailability,[32],42%
same,bioavailability,[33],52%
Nc1nc(/C(=C/CC(=O)O)C(=O)N[C@@H]2C(=O)N3C(C(=O)O)=CCS[C@H]23)cs1 [CEFTIBUTEN],Activity,Escherichia coli [7],128 µg/mL
same,Activity,Klebsiella pneumoniae [8],32 µg/mL
same,Activity,Escherichia coli [9],8 µg/mL
same,Activity,Klebsiella pneumoniae [10],256 µg/mL
same,Activity,Escherichia coli [11],256 µg/mL
same,Activity,Klebsiella pneumoniae [12],4 µg/mL
same,Activity,Escherichia coli [13],128 µg/mL
same,Activity,Klebsiella pneumoniae [14],256 µg/mL
same,Activity,Escherichia coli [34],2 log10CFU/ml
same,Activity,Escherichia coli [35],2 log10CFU/ml
same,Activity,Escherichia coli [36],2 log10CFU/ml
